Assay results: ChEMBL document CHEMBL4020701, “A strategy for dual inhibition of the proteasome and fatty acid synthase with belactosin C-orlistat hybrids” (Bioorg Med Chem, 2017)

Columns and labels:
Fatty acid synthase [1] = biological target: T1, Fatty acid synthase (Homo sapiens, UniProt P49327); experiment: Inhibition of human FAS thioster domain preincubated for 30 mins followed by 4-methylumbelliferyl heptanoate substrate addition measured every 5 mins for 60 mins by fluorescence assay
Target sequence in this assay (P49327 whole entry, the tested form may be a part): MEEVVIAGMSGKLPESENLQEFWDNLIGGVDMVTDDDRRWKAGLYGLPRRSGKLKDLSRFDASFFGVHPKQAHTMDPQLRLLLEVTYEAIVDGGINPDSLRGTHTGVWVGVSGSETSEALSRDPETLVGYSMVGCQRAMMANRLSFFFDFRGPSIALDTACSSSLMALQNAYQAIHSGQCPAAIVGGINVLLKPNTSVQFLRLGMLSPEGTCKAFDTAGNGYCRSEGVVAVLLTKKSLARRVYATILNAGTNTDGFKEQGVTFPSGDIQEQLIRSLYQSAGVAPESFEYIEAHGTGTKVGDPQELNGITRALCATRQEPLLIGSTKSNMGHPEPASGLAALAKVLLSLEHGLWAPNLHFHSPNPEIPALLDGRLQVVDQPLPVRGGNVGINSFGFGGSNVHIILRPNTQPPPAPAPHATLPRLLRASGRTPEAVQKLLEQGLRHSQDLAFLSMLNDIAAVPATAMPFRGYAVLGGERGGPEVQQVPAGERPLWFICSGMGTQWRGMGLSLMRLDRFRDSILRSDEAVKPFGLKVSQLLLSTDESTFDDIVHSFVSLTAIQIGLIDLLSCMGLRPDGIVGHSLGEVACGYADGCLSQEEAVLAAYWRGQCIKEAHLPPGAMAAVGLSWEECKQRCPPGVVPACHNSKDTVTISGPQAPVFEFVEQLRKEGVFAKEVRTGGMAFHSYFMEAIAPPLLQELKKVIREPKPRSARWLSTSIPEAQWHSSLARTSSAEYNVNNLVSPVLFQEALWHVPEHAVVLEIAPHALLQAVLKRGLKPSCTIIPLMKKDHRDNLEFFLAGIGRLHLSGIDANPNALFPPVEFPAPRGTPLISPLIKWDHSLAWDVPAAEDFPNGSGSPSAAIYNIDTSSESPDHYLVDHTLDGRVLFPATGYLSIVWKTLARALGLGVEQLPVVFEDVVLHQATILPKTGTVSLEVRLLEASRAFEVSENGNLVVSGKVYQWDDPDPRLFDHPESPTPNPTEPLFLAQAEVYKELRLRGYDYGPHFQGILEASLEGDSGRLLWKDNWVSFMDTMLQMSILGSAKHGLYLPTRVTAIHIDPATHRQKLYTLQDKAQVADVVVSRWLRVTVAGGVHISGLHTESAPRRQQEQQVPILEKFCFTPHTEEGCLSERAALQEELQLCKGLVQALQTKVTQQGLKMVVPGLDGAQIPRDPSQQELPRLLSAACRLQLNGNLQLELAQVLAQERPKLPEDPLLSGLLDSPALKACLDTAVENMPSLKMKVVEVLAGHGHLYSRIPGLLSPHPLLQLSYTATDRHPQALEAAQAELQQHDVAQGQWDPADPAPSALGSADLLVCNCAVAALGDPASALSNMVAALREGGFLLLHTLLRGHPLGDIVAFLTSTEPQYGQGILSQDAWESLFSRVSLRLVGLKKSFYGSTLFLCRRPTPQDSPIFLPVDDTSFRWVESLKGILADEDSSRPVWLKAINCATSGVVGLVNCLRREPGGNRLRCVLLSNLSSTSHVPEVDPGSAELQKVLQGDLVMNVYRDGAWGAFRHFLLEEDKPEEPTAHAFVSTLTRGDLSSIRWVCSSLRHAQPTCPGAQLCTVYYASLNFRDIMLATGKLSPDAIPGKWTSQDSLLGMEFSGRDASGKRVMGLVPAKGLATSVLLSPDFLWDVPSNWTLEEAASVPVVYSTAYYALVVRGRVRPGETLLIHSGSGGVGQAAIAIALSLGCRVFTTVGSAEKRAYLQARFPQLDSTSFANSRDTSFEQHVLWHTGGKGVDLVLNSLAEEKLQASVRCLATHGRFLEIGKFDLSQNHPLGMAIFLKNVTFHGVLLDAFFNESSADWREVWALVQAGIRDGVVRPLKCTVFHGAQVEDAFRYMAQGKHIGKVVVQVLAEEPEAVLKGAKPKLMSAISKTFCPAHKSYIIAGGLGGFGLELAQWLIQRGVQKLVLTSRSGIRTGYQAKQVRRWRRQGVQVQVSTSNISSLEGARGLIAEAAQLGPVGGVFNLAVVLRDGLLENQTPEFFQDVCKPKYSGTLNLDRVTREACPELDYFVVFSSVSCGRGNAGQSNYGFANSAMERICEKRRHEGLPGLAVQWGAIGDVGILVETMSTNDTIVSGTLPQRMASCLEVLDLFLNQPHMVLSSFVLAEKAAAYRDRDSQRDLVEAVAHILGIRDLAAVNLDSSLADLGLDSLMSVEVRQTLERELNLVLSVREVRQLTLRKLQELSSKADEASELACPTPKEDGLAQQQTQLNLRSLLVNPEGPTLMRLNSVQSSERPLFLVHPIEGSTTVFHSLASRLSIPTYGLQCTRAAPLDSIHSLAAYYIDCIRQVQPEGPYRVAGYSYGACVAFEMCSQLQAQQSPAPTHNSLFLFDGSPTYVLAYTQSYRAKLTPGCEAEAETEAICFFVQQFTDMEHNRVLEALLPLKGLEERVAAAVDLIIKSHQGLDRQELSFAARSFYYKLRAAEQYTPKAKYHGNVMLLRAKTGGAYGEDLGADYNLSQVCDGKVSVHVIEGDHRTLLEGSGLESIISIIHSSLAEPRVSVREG

[2] = biological target: T2, Proteasome Macropain subunit MB1 (Homo sapiens, UniProt P28074); experiment: Inhibition of chymotrypsin-like activity of 20S proteasome in human red blood cells pretreated for 20 mins followed by Suc-Leu-Leu-Val-Tyr-AMC substrate addition by fluorescence assay; type: cell-based
T2 sequence (P28074 whole entry): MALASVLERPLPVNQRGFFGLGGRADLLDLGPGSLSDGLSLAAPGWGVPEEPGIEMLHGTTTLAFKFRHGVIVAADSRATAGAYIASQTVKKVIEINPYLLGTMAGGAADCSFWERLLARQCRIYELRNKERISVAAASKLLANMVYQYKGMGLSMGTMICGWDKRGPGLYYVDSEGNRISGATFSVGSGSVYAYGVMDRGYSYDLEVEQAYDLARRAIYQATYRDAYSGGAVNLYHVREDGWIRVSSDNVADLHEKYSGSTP
Outline: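 20S proteasome (50 ng) from human erythrocytes, preincubated 20 min at 37 °C in 20 mM Tris pH 7.5 with inhibitor series. AMC substrate then added: 10 µM Suc-LLVY for chymotrypsin-like, 20 µM Boc-LRR for trypsin-like, 20 µM Z-LLE for caspase-like. Hydrolysis followed at 360/460 nm for 600 s; the linear rate was fitted to a four-parameter curve for IC50. Triplicate.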

Fatty acid synthase [3] = biological target: T1, Fatty acid synthase; experiment: Inhibition of FAS thioster domain (unknown origin)
Outline: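 Human FAS-TE (500 nM) in 100 mM Tris-HCl, 50 mM NaCl, pH 7.4, preincubated 30 min at 37 °C with compound (0.32–100 µM and/or 0.08–10 µM final, DMSO). Reaction started with 4-methylumbelliferyl heptanoate. Fluorescence (350/450 nm) read every 5 min for 60 min, substrate-only background. IC50 by four-parameter fit; triplicate.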
Target sequence in this assay (P49327 whole entry, the tested form may be a part): as the sequence (P49327 whole entry, the tested form may be a part) above

HeLa = experiment: Cytotoxicity against human HeLa cells assessed as reduction in cell viability after 24 hrs by MTT assay; type: functional, cell-based
Outline: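 HeLa cells grown in DMEM with 10% FBS were seeded at 5000/well and left overnight. MTT was then added for 4 h, the formazan dissolved in DMSO and A570 read. IC50 came from dose-response curves; mean ± SEM of three independent experiments.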

[4] = Half life in DMEM medium at 5 uM in absence of 5% FBS by HPLC method; type: physicochemical
Outline: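 Compound diluted from DMSO stock to 5 µM final in DMEM (pH 7.5) and held at 37 °C under 5% CO2. Aliquots taken at intervals and quenched with pH 2.0 phosphate buffer. Remaining β-lactone quantified by C18 HPLC integration against initial compound. Run in triplicate.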

[5] = Half life in DMEM medium at 5 uM in presence of 5% FBS by HPLC method; type: physicochemical; details: cattle
Outline: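 Compound at 5 µM final in DMEM with 5% FBS at 37 °C, 5% CO2. Aliquots quenched with pH 2.0 phosphate buffer plus acetonitrile and vortexed to precipitate serum protein. Clear supernatant analysed by C18 HPLC as % β-lactone remaining versus initial. Triplicate.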

Fatty acid synthase [6] = biological target: T1, Fatty acid synthase; experiment: Competitive inhibition of human FAS thioster domain in MCF cells preincubated for 30 mins followed by TAMRA-N3 labelled (S)-4-ethynylbenzyl 2-((S)-2-(benzyloxycarbonylamino)-6-((2R,3S)-3-hexyl-4-oxooxetane-2-carboxamido)hexanamido)propanoate probe addition after 30 mins […]; type: cell-based
Outline: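 MCF-7 cells at 80–90% confluency in serum-free medium, pre-incubated 30 min at 37 °C with competitor (10 → 100 µM, 1–10-fold excess over probe; DMSO ≤0.1%). Alkyne probe then added at 10 µM final for 30 min. Cells lysed in NP-40/deoxycholate, protein normalized by BCA, clicked to TAMRA-N3 (CuSO4/TCEP/TBTA, 1–1.5 h RT), resolved by SDS-PAGE, read by in-gel fluorescence.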
Target sequence in this assay (P49327 whole entry, looked up, the tested form may be a part): as the sequence (P49327 whole entry, the tested form may be a part) above

Row | Structure (SMILES) | IC50 (Fatty acid synthase [1]) [µM] | IC50 [2] [µM] | also measured
1 | CCCCCC[C@@]1(C)C(=O)O[C@H]1C(=O)NCCCC[C@H](NC(=O)[C@H](C)NC(=O)OCc1ccccc1)C(=O)OCc1ccccc1 | 1.19 | – | –
2 | CCCCCC[C@@H]1C(=O)O[C@H]1C(=O)NCCC[C@H](NC(=O)[C@H](C)NC(=O)OCc1ccccc1)C(=O)OCc1ccccc1 | 4.35 | 0.7 | IC50 (Fatty acid synthase [3]): 0.16 to 4 µM
3 | CCC[C@@H]1C(=O)O[C@H]1C(=O)NCCC[C@H](NC(=O)[C@H](C)NC(=O)OCc1ccccc1)C(=O)OCc1ccccc1 | – | – | IC50 (Fatty acid synthase [3]): 0.16 to 4 µM
4 | CC(C)C[C@@H]1C(=O)O[C@H]1C(=O)NCCC[C@H](NC(=O)[C@H](C)NC(=O)OCc1ccccc1)C(=O)OCc1ccccc1 | – | – | IC50 (Fatty acid synthase [3]): 0.16 to 4 µM
5 | CCCCCC[C@@]1(C)C(=O)O[C@@H]1C(=O)NCCCC[C@H](NC(=O)[C@H](C)NC(=O)OCc1ccccc1)C(=O)OCc1ccccc1 | 3.11 | – | –
6 | CCCCCCCCCCC[C@@H](C[C@@H]1OC(=O)[C@H]1CCCCCC)OC(=O)[C@H](CC(C)C)NC=O [ORLISTAT] | – | > 100 | –
7 | CCCCCC[C@@H]1C(=O)O[C@H]1C(=O)NCCCC[C@H](NC(=O)OCc1ccccc1)C(=O)N[C@@H](C)C(=O)OCc1ccccc1 | 1.5 | 0.37 | IC50 (HeLa): 45.8 µM; t1/2 [4]: 20 min; t1/2 [5]: < 3 min; inhibition (Fatty acid synthase [6]): Dose-dependent effect
8 | CCCCCC[C@]1(C)C(=O)O[C@H]1C(=O)NCCCC[C@H](NC(=O)[C@H](C)NC(=O)OCc1ccccc1)C(=O)OCc1ccccc1 | 2.61 | – | t1/2 [4]: 70 min; t1/2 [5]: 120 min
9 | CCCCCC[C@@H]1C(=O)O[C@H]1C(=O)NCCCC[C@@H]1NC(=O)N([C@@H](C)C(=O)OCc2ccccc2)C1=O | 5.55 | 0.51 | –
10 | CCCCCC[C@H]1C(=O)O[C@@H]1C(=O)NCCCC[C@H](NC(=O)OCc1ccccc1)C(=O)N[C@@H](C)C(=O)OCc1ccccc1 | 12.6 | 2.71 | –
11 | CCCCCC[C@@H]1C(=O)O[C@H]1C(=O)NCCCC[C@H](NC(=O)[C@H](C)NC(=O)c1ccc(Br)cc1)C(=O)OCc1ccccc1 | 4.81 | – | –
12 | C#Cc1ccc(COC(=O)[C@H](C)NC(=O)[C@H](CCCCNC(=O)[C@@H]2OC(=O)[C@H]2CCCCCC)NC(=O)OCc2ccccc2)cc1 | 3.98 | 0.26 | –
